Results published in ChEMBL document CHEMBL1649383, “Mode of action of epoxyphomalins A and B and characterization of related metabolites from the marine-derived fungus Paraconiothyrium sp” (J Nat Prod, 2010).
≈ marks a conversion by molar mass, not a printed value.

Legend:
[1] = Cytotoxicity against human RXF 1781L cells at 1 ug/ml relative to control; type: functional
[2] = Cytotoxicity against human BXF 1218L cells at 10 ug/ml relative to control; type: functional
NCI-H460 [3] = assay: Cytotoxicity against human H460 cells at 1 ug/ml relative to control; type: functional
MCF7 [4] = assay: Cytotoxicity against human MCF7 cells; type: functional, cell-based
Method in brief: (§1)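 Monolayer cell survival and proliferation assay run across a panel of 36 human tumour cell lines; IC50 values determined.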

[5] = Cytotoxicity against human GXF251L cells at 0.001 ug/ml relative to control; type: functional
PANC-1 = assay: Cytotoxicity against human PANC1 cells at 10 ug/ml relative to control; type: functional
[6] = Cytotoxicity against human LXFL 529L cells at 0.1 ug/ml relative to control; type: functional
[7] = Cytotoxicity against human RXF 1781L cells at 10 ug/ml relative to control; type: functional
[8] = Cytotoxicity against human MEXF 514L cells; type: functional, cell-based
Method in brief: (§2)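 Monolayer cell survival and proliferation assay run across a panel of 36 human tumor cell lines, with IC50 determined from the resulting growth data.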

T-24 [9] = assay: Cytotoxicity against human T24 cells at 0.01 ug/ml relative to control; type: functional
[10] = Cytotoxicity against human OVXF 899L cells; type: functional, cell-based; method in brief: as §2
[11] = Cytotoxicity against human GXF251L cells at 0.1 ug/ml relative to control; type: functional
HT-29 [12] = assay: Cytotoxicity against human HT-29 cells at 0.1 ug/ml relative to control; type: functional
HCT-116 = assay: Cytotoxicity against human HCT116 cells at 1 ug/ml relative to control; type: functional
[13] = Cytotoxicity against human MAXF 401NL cells at 0.1 ug/ml relative to control; type: functional
[14] = Cytotoxicity against human RXF 393NL cells; type: functional, cell-based; method in brief: as §2
HT-29 [15] = assay: Cytotoxicity against human HT-29 cells at 0.01 ug/ml relative to control; type: functional
MCF7 [16] = assay: Cytotoxicity against human MCF7 cells at 0.001 ug/ml relative to control; type: functional
[17] = Cytotoxicity against human LXFL 1121L cells at 0.01 ug/ml relative to control; type: functional
[18] = Cytotoxicity against human PC3M cells at 0.1 ug/ml relative to control; type: functional, PC-3M
[19] = Cytotoxicity against human LXFA 289L cells at 0.001 ug/ml relative to control; type: functional
[20] = Cytotoxicity against human LXFA 629L cells at 1 ug/ml relative to control; type: functional
[21] = Cytotoxicity against human GXF251L cells at 1 ug/ml relative to control; type: functional
NCI-H460 [22] = assay: Cytotoxicity against human H460 cells; type: functional, cell-based
Method in brief: (§3)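 Monolayer cell survival and proliferation assay, run within a panel of 36 human tumor cell lines; IC50 determined per cell line.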

DU-145 = assay: Cytotoxicity against human DU145 cells at 1 ug/ml relative to control; type: functional
[23] = Cytotoxicity against human HNXF 536L cells at 1 ug/ml relative to control; type: functional
[24] = Cytotoxicity against human RXF 486L cells at 0.1 ug/ml relative to control; type: functional
[25] = Cytotoxicity against human RXF 944L cells at 0.001 ug/ml relative to control; type: functional
LNCaP [26] = assay: Cytotoxicity against human LNCAP cells at 1 ug/ml relative to control; type: functional
[27] = Cytotoxicity against human BXF 1218L cells at 0.01 ug/ml relative to control; type: functional
LNCaP [28] = assay: Cytotoxicity against human LNCAP cells at 0.001 ug/ml relative to control; type: functional
[29] = Cytotoxicity against human LXFA 289L cells at 1 ug/ml relative to control; type: functional
[30] = Cytotoxicity against human PC3M cells at 0.001 ug/ml relative to control; type: functional, PC-3M
[31] = Cytotoxicity against human UXF 1138L cells at 0.1 ug/ml relative to control; type: functional
[32] = Cytotoxicity against human MEXF 276L cells at 0.001 ug/ml relative to control; type: functional, MEXF276L
[33] = Cytotoxicity against human PXF 1752L cells at 0.001 ug/ml relative to control; type: functional
LNCaP [34] = assay: Cytotoxicity against human LNCAP cells at 0.1 ug/ml relative to control; type: functional
T-24 [35] = assay: Cytotoxicity against human T24 cells; type: functional, cell-based; method in brief: as §2
[36] = Cytotoxicity against human CNXF 498NL cells at 10 ug/ml relative to control; type: functional
[37] = Cytotoxicity against human PAXF 1657L cells at 10 ug/ml relative to control; type: functional
[38] = Cytotoxicity against human HNXF 536L cells; type: functional, cell-based; method in brief: as §3
OVCAR-3 [39] = assay: Cytotoxicity against human OVCAR3 cells at 0.1 ug/ml relative to control; type: functional
HT-29 [40] = assay: Cytotoxicity against human HT-29 cells at 1 ug/ml relative to control; type: functional
[41] = Cytotoxicity against human PAXF 1657L cells at 1 ug/ml relative to control; type: functional
OVCAR-3 [42] = assay: Cytotoxicity against human OVCAR3 cells at 1 ug/ml relative to control; type: functional
SF-268 [43] = assay: Cytotoxicity against human SF268 cells at 1 ug/ml relative to control; type: functional
[44] = Cytotoxicity against human MEXF 462NL cells at 0.01 ug/ml relative to control; type: functional
HT-29 [45] = assay: Cytotoxicity against human HT-29 cells at 10 ug/ml relative to control; type: functional
[46] = Cytotoxicity against human PC3M cells at 10 ug/ml relative to control; type: functional, PC-3M
[47] = Cytotoxicity against human MEXF 276L cells; type: functional, cell-based; settings: MEXF276L; method in brief: as §2
SF-268 [48] = assay: Cytotoxicity against human SF268 cells at 0.001 ug/ml relative to control; type: functional
[49] = Cytotoxicity against human HNXF 536L cells at 0.1 ug/ml relative to control; type: functional
[50] = Cytotoxicity against human MEXF 276L cells at 0.1 ug/ml relative to control; type: functional, MEXF276L
T-24 [51] = assay: Cytotoxicity against human T24 cells at 0.001 ug/ml relative to control; type: functional
[52] = Cytotoxicity against human LXFA 629L cells; type: functional, cell-based; method in brief: as §1
CWR22R = assay: Cytotoxicity against human 22Rv1 cells; type: functional, cell-based; method in brief: as §3

Compound: C=C1[C@@H](O)[C@H]2O[C@@]2(C[C@H]2C(C)=CC[C@H]3C(C)(C)CCC[C@]23C)[C@@H](O)[C@H]1O [EPOXYPHOLAMIN D]
- Activity [1]: 100%
- Activity [2]: 17%
- Activity (NCI-H460 [3]): 86%
- IC50 (MCF7 [4]): 5.32 µM
- IC70 (MCF7 [4]): 4.01 µg/mL (≈ 11.1 µM)
- IC90 (MCF7 [4]): 8.33 µg/mL (≈ 23 µM)
- Activity [5]: 105%
- Activity (PANC-1): 7%
- Activity [6]: 100%
- Activity [7]: 21%
- IC50 [8]: 11.6 µM
- IC70 [8]: 6.57 µg/mL (≈ 18.1 µM)
- IC90 [8]: 10.2 µg/mL (≈ 28.2 µM)
- Activity (T-24 [9]): 97%
- IC50 [10]: 8.19 µM
- IC70 [10]: 5.62 µg/mL (≈ 15.5 µM)
- IC90 [10]: 10.7 µg/mL (≈ 29.4 µM)
- Activity [11]: 112%
- Activity (HT-29 [12]): 108%
- Activity (HCT-116): 87%
- Activity [13]: 110%
- IC50 [14]: 11.8 µM
- IC70 [14]: 6.53 µg/mL (≈ 18 µM)
- IC90 [14]: 10 µg/mL (≈ 27.6 µM)
- Activity (HT-29 [15]): 113%
- Activity (MCF7 [16]): 91%
- Activity [17]: 135%
- Activity [18]: 73%
- Activity [19]: 98%
- Activity [20]: 53%
- Activity [21]: 41%
- IC50 (NCI-H460 [22]): 7.48 µM
- IC70 (NCI-H460 [22]): 4.73 µg/mL (≈ 13 µM)
- IC90 (NCI-H460 [22]): 8.23 µg/mL (≈ 22.7 µM)
- Activity (DU-145): 90%
- Activity [23]: 88%
- Activity [24]: 97%
- Activity [25]: 150%
- Activity (LNCaP [26]): 136%
- Activity [27]: 94%
- Activity (LNCaP [28]): 82%
- Activity [29]: 102%
- Activity [30]: 120%
- Activity [31]: 99%
- Activity [32]: 98%
- Activity [33]: 95%
- Activity (LNCaP [34]): 103%
- IC50 (T-24 [35]): 12 µM
- IC70 (T-24 [35]): 6.41 µg/mL (≈ 17.7 µM)
- IC90 (T-24 [35]): 9.44 µg/mL (≈ 26 µM)
- Activity [36]: 4%
- Activity [37]: 9%
- IC50 [38]: 7.92 µM
- IC70 [38]: 5 µg/mL (≈ 13.8 µM)
- IC90 [38]: 8.7 µg/mL (≈ 24 µM)
- Activity (OVCAR-3 [39]): 91%
- Activity (HT-29 [40]): 121%
- Activity [41]: 73%
- Activity (OVCAR-3 [42]): 43%
- Activity (SF-268 [43]): 117%
- Activity [44]: 122%
- Activity (HT-29 [45]): 1%
- Activity [46]: 5%
- IC50 [47]: 4.69 µM
- IC70 [47]: 5.54 µg/mL (≈ 15.3 µM)
- IC90 [47]: 18.1 µg/mL (≈ 49.8 µM)
- Activity (SF-268 [48]): 106%
- Activity [49]: 98%
- Activity [50]: 98%
- Activity (T-24 [51]): 100%
- IC50 [52]: 3.2 µM
- IC70 [52]: 3.08 µg/mL (≈ 8.51 µM)
- IC90 [52]: 8.22 µg/mL (≈ 22.7 µM)
- IC50 (CWR22R): 2.48 µM
- IC70 (CWR22R): 3.06 µg/mL (≈ 8.45 µM)
- IC90 (CWR22R): 10.6 µg/mL (≈ 29.4 µM)
